For orientation: IC50 means the concentration at which inhibition is half-maximal. A higher IC50 goes with lower potency. As usually defined, the ED50 is the dose that gives a 50% effect, or the effect in half of the subjects. The low end stands for an effect at a small dose, the high end for a need for a large dose. The term clearance denotes the volume of plasma or blood freed of the substance per unit of time. As a reminder, the half-life is how long it takes for the measured level to halve. Read a low half-life as rapid decline. What is called bioavailability is dose-corrected exposure relative to a reference, in per cent. Lower therefore signals little systemic uptake.

Results on 1 compound are retold here after ChEMBL document CHEMBL1149254, “The discovery of orally active triaminotriazine aniline amides as inhibitors of p38 MAP kinase” (J Med Chem, 2004).

The test system of one data set is THP-1. Kind of data set: Inhibition of LPS-induced TNFalpha production in human THP1 cells by ELISA. It is filed as functional, cell-based. Summed up: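 THP-1 cells grown in RPMI 1640 with 10% FBS, 40000 cells/well. Compound or vehicle was added (1% DMSO final), then LPS at 1 μg/mL final. Cells were incubated overnight at 37 °C, 5% CO2. TNF in the supernatant was measured by sandwich ELISA: anti-human TNF capture, biotinylated polyclonal detection, streptavidin-peroxidase read-out.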
A general note: In an ELISA, binding on a coated surface is turned into a signal by an enzyme label.

In data set [1] the test system is Mus musculus. Put plainly: Inhibition of LPS-induced TNFalpha release in po dosed BALB/c mouse after 90 mins. It is filed as functional. The settings on record: 1.5 h. In a few lines: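 Female BALB/c mice, 6–8 weeks old. Compound in 100% PEG 300 given by oral gavage 30 min before ip LPS (0.1 mL of 10 μg/mL in PBS). Blood was taken 90 min after LPS and serum TNF-α measured by ELISA. Mean ± SD, n = 8 mice per group.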

A further data set relates to PBMC. Put plainly: Inhibition of LPS-induced TNFalpha production in human PBMC by ELISA. It is filed as functional, cell-based. In a few lines:
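PBMC from healthy donors, isolated on ficoll, plated at 1×10^6 cells/mL in RPMI with 10% FBS. Compound was preincubated for 30 min, then cells were stimulated with 25 ng/mL LPS (final) for 6 h at 37 °C, 5% CO2. Supernatant TNF-α was measured by ELISA.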

Data set [2] deals with Mus musculus. Kind of data set: Inhibition of LPS-induced TNFalpha release in BALB/c mouse administered at 10 mg/kg before 30 mins of LPS challenge. It is filed as functional, organism-based. Set-up: dose 10 mg/kg. In a few lines:
(§1)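 BALB/c mouse LPS-TNF model. Compound was given at 10 mpk at time points from 30 min to 10 h before LPS challenge, and TNF suppression was assessed at each pretreatment interval.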

Data set [3] deals with Mus musculus. Kind of data set: Inhibition of LPS-induced TNFalpha release in BALB/c mouse administered at 10 mg/kg before 2 hrs of LPS challenge. The class given is functional, organism-based. Set-up: dose 10 mg/kg. In a few lines:
as §1

The target in data set [4] is Mitogen-activated protein kinase 11 (Homo sapiens, UniProt Q15759). Kind of data set: Inhibition of human p38beta.
Sequence of Mitogen-activated protein kinase 11 (Q15759 whole entry): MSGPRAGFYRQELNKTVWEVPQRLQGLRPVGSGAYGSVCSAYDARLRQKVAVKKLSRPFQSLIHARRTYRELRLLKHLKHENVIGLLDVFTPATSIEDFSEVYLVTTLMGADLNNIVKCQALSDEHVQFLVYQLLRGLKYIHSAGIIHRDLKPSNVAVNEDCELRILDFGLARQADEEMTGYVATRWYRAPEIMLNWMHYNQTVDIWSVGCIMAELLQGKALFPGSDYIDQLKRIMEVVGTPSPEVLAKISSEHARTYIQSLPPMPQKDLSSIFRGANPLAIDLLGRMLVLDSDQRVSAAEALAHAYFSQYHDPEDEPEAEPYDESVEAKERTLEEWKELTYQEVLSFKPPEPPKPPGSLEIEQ
For data set [5], the target named is T1, Tyrosine-protein kinase JAK3 (Homo sapiens, UniProt P52333).
T1 sequence (P52333 whole entry): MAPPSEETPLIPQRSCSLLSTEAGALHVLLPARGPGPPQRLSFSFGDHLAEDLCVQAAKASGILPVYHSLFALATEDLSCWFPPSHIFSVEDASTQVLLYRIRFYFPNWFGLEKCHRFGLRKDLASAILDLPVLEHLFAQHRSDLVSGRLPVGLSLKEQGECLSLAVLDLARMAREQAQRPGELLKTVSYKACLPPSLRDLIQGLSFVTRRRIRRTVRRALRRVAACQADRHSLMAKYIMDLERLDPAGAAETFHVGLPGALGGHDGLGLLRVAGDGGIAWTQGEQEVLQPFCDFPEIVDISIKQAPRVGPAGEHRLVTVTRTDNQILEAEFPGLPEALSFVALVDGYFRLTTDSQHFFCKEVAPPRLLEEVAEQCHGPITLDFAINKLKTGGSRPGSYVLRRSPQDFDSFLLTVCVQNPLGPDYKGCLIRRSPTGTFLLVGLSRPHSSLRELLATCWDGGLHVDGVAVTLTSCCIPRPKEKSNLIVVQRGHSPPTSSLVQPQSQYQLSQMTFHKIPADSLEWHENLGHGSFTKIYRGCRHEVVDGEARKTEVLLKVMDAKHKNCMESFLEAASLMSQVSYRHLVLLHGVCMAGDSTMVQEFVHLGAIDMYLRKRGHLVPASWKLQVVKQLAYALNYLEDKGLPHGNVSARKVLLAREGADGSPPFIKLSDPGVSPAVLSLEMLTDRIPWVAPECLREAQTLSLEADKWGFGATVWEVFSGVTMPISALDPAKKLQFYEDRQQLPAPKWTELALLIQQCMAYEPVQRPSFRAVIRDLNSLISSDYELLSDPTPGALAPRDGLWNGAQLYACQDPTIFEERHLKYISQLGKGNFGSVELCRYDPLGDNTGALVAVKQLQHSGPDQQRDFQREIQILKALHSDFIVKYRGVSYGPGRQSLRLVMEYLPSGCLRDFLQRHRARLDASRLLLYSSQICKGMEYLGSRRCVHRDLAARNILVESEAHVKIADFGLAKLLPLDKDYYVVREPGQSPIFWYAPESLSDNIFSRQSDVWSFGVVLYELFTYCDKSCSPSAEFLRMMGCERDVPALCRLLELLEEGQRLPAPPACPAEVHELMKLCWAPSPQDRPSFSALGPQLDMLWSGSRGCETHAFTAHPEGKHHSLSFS
Put plainly: Inhibition of JAK3.

In data set [6] the target is Protein kinase C alpha type (Homo sapiens, UniProt P17252). Put plainly: Inhibition of PKCalpha.
Data set [7] has as its target Protein kinase C delta type (Homo sapiens, UniProt Q05655). Put plainly: Inhibition of PKCdelta.
Data set [8] deals with cAMP-dependent protein kinase (PKA) (Homo sapiens, UniProt P22694+P17612+P22612). Put plainly: Inhibition of PKA. It is filed as protein assay.
The target of data set [9] is Tyrosine-protein kinase Lck (Homo sapiens, UniProt P06239). Kind of data set: Inhibition of LCK.
Sequence of Tyrosine-protein kinase Lck (P06239 whole entry): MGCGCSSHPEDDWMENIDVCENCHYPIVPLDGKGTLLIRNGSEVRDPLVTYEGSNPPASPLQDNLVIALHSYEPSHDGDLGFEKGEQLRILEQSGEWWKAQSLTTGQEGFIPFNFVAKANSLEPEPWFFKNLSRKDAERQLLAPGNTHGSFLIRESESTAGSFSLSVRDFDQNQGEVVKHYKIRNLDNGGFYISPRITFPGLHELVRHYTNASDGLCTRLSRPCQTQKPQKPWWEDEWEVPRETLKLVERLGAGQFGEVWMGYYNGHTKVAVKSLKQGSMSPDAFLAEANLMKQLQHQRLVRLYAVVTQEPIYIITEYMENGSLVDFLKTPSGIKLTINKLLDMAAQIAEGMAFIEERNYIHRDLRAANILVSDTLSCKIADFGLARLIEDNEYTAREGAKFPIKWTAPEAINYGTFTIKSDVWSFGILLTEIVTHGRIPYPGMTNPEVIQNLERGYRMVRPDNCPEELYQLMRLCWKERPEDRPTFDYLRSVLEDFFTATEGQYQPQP
Data set [10] has as its target T2, Tyrosine-protein kinase ZAP-70 (Homo sapiens, UniProt P43403).
T2 sequence (P43403 whole entry): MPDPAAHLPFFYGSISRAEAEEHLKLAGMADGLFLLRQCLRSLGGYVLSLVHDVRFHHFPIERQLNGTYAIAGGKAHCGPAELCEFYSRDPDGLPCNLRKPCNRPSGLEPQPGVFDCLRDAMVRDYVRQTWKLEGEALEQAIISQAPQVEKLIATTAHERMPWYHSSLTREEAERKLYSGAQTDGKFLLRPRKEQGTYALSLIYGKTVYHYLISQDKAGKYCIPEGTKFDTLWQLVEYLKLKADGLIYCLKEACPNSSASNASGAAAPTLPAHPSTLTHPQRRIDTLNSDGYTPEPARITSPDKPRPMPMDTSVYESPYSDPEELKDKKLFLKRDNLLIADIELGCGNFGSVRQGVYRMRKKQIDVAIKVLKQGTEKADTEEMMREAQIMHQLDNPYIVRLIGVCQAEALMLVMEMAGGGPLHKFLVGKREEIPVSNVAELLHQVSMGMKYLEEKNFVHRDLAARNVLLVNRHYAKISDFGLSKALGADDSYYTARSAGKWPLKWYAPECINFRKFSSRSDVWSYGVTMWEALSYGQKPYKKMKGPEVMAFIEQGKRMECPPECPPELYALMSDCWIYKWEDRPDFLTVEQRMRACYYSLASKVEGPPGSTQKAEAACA
Kind of data set: Inhibition of Zap70.

Data set [11] has as its target Vascular endothelial growth factor receptor 2 (Homo sapiens, UniProt P35968). Kind of data set: Inhibition of KDR.
The nature of data set [12]: Metabolic stability in mouse liver microsomes. The class given is ADME, Microsome. In general terms: Microsomes from liver hold many membrane-bound enzymes, among them those of drug oxidation.
A further data set relates to Liver microsomes. Kind of data set: Metabolic stability in human liver microsomes. It is filed as ADME, Microsome.
Data set [13] is described as follows: Clearance in mouse. It is filed as ADME, organism-based. The settings on record: in vivo.
A short description of data set [14]: Half life in mouse. The class given is ADME, organism-based. The settings on record: in vivo.
The nature of data set [15]: Bioavailability in mouse. The settings on record: in vivo. The class given is ADME, organism-based.
The next data set deals with Rattus norvegicus. Kind of data set: Suppression of paw swelling in adjuvant arthritis Lewis rat model at 50 mg/kg, po BID.

Activity calls are given as the source filed them. The rule behind the calls is not given here. Where only a bound is given, the exact number is not on record here.

Sequence of Vascular endothelial growth factor receptor 2 (P35968 whole entry): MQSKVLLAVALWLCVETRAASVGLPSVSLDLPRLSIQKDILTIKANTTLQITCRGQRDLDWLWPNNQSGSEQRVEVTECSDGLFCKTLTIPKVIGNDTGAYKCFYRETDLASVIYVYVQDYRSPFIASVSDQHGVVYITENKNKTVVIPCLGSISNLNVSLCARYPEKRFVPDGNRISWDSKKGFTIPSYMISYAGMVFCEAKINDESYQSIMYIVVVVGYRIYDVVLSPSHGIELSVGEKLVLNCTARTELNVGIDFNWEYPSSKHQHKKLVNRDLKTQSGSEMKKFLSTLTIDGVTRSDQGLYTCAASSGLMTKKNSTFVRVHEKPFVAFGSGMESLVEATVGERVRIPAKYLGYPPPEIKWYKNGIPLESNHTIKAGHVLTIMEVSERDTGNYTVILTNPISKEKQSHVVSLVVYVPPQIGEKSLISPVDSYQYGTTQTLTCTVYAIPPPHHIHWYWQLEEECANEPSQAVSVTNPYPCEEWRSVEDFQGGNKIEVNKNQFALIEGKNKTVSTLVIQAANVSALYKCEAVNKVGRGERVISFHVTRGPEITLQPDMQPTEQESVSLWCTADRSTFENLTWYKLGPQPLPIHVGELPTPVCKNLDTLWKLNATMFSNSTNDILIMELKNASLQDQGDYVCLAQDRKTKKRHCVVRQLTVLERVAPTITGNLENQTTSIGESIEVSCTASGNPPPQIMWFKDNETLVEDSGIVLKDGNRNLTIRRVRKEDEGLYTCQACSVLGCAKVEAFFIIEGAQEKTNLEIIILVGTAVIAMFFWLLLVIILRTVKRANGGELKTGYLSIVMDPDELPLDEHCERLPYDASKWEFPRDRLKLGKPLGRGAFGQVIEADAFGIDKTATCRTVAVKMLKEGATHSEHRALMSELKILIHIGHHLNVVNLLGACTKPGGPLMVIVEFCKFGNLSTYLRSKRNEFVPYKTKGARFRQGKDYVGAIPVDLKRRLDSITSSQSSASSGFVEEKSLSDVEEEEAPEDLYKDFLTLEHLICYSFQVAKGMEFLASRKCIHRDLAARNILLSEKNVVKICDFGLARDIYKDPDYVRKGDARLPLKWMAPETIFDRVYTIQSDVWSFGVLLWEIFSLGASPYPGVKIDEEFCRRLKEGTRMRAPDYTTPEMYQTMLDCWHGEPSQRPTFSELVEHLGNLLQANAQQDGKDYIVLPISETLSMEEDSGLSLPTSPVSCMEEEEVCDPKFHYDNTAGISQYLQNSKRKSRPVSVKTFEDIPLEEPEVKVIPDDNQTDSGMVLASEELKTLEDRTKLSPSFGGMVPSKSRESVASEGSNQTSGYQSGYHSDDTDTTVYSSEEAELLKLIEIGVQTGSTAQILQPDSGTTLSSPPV
Sequence of Protein kinase C delta type (Q05655 whole entry): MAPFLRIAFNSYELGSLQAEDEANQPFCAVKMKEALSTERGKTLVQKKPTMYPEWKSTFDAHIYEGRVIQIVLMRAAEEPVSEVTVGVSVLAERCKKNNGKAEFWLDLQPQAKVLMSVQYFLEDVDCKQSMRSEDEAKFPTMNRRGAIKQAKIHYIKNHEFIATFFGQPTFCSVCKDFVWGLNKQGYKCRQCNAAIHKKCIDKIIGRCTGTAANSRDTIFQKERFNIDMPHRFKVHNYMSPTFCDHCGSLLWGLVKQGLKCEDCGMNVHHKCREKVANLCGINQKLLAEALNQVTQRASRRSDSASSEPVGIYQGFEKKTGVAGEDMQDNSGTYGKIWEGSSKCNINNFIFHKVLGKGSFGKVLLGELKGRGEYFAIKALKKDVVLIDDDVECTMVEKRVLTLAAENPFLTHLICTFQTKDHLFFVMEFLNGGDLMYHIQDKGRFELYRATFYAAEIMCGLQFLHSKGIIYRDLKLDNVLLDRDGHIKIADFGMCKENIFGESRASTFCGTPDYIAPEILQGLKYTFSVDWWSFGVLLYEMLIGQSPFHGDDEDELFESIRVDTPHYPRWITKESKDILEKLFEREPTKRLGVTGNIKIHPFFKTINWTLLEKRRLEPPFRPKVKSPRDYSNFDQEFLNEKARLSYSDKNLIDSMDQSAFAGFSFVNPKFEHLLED

With `CONC(=O)c1ccc(C)c(Nc2nc(N(C)CC(C)(C)C)nc(N3CCCN(C)CC3)n2)c1`, the IC50 is 0.085 µM with THP-1; 0.0046 µM in the data set on PBMC; 0.022 µM in [4]; above 10 µM in [5]; above 10 µM in data set [6]; above 10 µM in data set [7]. Also, the IC50 is above 10 µM in [8], above 10 µM in data set [9], above 50 µM in [10] and above 10 µM in data set [11]. In the data set on Mus musculus [1], this compound showed an ED50 of 3 mg/kg. In addition, the outcome with Mus musculus [2] and with Mus musculus [3] was Active. Moreover, the Stability in data set [12] came to 0.8 nmol/mg/min; with Liver microsomes, 0.2 nmol/mg/min. The same compound had a clearance in data set [13] of 107 mL/min/kg. The compound also gave a half-life in data set [14] of 42 min. Also, the bioavailability in data set [15] was determined as 8%. Further, in the data set on Rattus norvegicus, the Activity was found to be 50%.
